According to ChEMBL document CHEMBL1156686, “Xanthine oxidase-activated prodrugs of thymidine phosphorylase inhibitors” (Eur J Med Chem, 2008):

Substrate: O=c1[nH]c(=O)n([C@H]2C[C@H](O)[C@@H](CO)O2)cc1[N+](=O)[O-]
Assay: Activity of Escherichia coli thymidine phosphorylase
Outline: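 Recombinant E. coli TP (0.00883 U per 0.2 ml) added to start a continuous spectrophotometric assay. Mix: 0.13 mM 5-nitro-2'-deoxyuridine substrate in 0.1 M potassium phosphate, pH 7.4, 25 °C, read at 355 nm in a microplate. Initial velocity compared with the mean of at least two no-inhibitor controls. Where derived, IC50 used at least five concentrations spanning the value.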

B1: Thymidine phosphorylase (Escherichia coli K-12), P07650 (protein)
chain: MFLAQEIIRKKRDGHALSDEEIRFFINGIRDNTISEGQIAALAMTIFFHDMTMPERVSLTMAMRDSGTVLDWKSLHLNGPIVDKHSTGGVGDVTSLMLGPMVAACGGYIPMISGRGLGHTGGTLDKLESIPGFDIFPDDNRFREIIKDVGVAIIGQTSSLAPADKRFYATRDITATVDSIPLITASILAKKLAEGLDALVMDVKVGSGAFMPTYELSEALAEAIVGVANGAGVRTTALLTDMNQVLASSAGNAVEVREAVQFLTGEYRNPRLFDVTMALCVEMLISGKLAKDDAEARAKLQAVLDNGKAAEVFGRMVAAQKGPTDFVENYAKYLPTAMLTKAVYADTEGFVSEMDTRALGMAVVAMGGGRRQASDTIDYSVGFTDMARLGDQVDGQRPLAVIHAKDENNWQEAAKAVKAAIKLADKAPESTPTVYRRISE
  kcat: 20 s⁻¹
